These results are taken from publication PMC3169429 (ACS chemical biology, 2010).

Some results are limits rather than exact numbers.

Series [1] concerns the target T1, bacteriophage T4 clamp loader, gp44/62 (Enterobacteria phage T4, UniProt P04526).
T1 sequence (P04526 1-319): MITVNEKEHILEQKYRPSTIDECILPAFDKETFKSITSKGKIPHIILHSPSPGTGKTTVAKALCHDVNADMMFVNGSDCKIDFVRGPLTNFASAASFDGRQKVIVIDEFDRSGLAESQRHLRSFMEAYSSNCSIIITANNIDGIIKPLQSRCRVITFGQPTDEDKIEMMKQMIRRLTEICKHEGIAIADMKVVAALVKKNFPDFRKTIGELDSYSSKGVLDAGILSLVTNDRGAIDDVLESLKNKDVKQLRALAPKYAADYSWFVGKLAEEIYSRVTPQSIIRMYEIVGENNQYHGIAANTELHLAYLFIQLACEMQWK
T1 sequence (P04527 1-187 partner): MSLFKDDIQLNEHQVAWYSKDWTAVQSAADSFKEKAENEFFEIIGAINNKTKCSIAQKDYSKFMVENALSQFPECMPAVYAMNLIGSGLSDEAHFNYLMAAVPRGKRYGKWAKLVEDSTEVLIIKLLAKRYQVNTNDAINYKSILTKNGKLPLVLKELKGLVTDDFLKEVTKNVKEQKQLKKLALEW
Description: ATPase inhibition assay, wild-type gp44/62. The format is biochemical. Conditions: for Selectivity Factor: Ki (γ-complex) / Ki (gp44/62).

Series [2] addresses R175L mutant of gp44/62 (Enterobacteria phage T4, UniProt P04526, R175L). Description: ATPase inhibition assay, gp44/62 R175L mutant. The format is biochemical, bacteriophage T4.
Series [3] has as its target R175K mutant of gp44/62 (Enterobacteria phage T4, UniProt P04526, R175K). Nature of the series: ATPase inhibition assay, gp44/62 R175K mutant. Format: biochemical, bacteriophage T4.
The target in series [4] is E. coli clamp loader, γ-complex (Escherichia coli, UniProt P06710). Description: ATPase inhibition assay, γ-complex. Format: biochemical.
In series [5] the target is T2, gp44/62 (Enterobacteria phage T4, UniProt P04526).
T2 sequence (P04526 1-319): T1 sequence (P04526 1-319)
T2 sequence (P04527 1-187 partner): T1 sequence (P04527 1-187 partner)
Description: Hydrolysis of nucleotide substrates by gp44/62. Format: biochemical, bacteriophage T4. Conditions: nucleotide substrates at 500 µM. The essentials: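 Wild-type T4 gp44/62 purified from an overproducing strain. Each ribo- or deoxy-nucleotide was supplied as substrate. Hydrolysis was read as Pi release by malachite green.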

Series [6] has as its target T3, gp44/62 opening of CPM-labeled gp45 (Enterobacteria phage T4, UniProt P04526).
T3 sequence (P04526 1-319): T1 sequence (P04526 1-319)
T3 sequence (P04527 1-187 partner): T1 sequence (P04527 1-187 partner)
Nature of the series: FRET quenching / stopped-flow fluorescence clamp opening assay. The format is biochemical, bacteriophage T4. Conditions: 1 mM nucleotide, CPM-labeled gp45 mixed with gp44/62.

Series [7] concerns the target T4, bacteriophage T4 replicase (Enterobacteria phage T4, UniProt P04526).
T4 sequence (P04526 1-319): T1 sequence (P04526 1-319)
T4 sequence (P04527 1-187 partner): T1 sequence (P04527 1-187 partner)
Description: Replicase formation. Format: biochemical. Conditions: 100 µM inhibitor.

In series [8] the test system is T4 DNA polymerase. Description: DNA polymerase activity in the strand displacement assay. Format: biochemical, bacteriophage T4. Conditions: absence or presence of 100 µM d5-NITP.
The target in series [9] is T1, bacteriophage T4 clamp loader, gp44/62. Conditions: read-out: Ki (inhibition constant) against gp44/62; cited from earlier work.
Series [10] concerns T4 bacteriophage. Description: Plaque forming assay in JA300 E. coli. Format: cell-based, T4 bacteriophage in E. coli JA300.
Series [11] deals with T4 bacteriophage. Nature of the series: Plaque forming assay in deoxythymidine kinase deficient E. coli KY895. Format: cell-based, T4 bacteriophage in E. coli KY895 (tdk-1). Conditions: 100 µg/ml. The method in brief:
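The plaque assay used the deoxythymidine kinase knockout E. coli strain KY895 in place of JA300. An overnight culture was diluted 1:150 in LB and pre-incubated with the nucleoside for 60 min at 37°C. Cells were infected with ~300 pfu T4 and plated over LB/agar for 24 h at 37°C. Plaques were counted manually; ANOVA and t-test were applied.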

Series [12] has as its system JA300 E. coli cells. Description: Toxicity screen against E. coli. Format: cell-based, Escherichia coli. Conditions: in suspension or plated on LB/agar for extended periods.

Sequence of R175L mutant of gp44/62 (P04526 whole entry R175L, one chain of several): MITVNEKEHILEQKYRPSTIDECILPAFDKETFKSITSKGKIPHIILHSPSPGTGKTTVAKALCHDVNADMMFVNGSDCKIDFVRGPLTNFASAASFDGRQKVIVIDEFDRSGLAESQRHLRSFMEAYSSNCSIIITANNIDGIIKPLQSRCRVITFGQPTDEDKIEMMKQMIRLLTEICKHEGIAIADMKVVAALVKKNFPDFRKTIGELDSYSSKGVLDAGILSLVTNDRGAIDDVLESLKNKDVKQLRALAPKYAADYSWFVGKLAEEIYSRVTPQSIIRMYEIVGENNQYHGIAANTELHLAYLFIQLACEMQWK
Sequence of R175K mutant of gp44/62 (P04526 whole entry R175K, one chain of several): as the sequence (P04526 whole entry R175L, one chain of several) above, with L175K counted along it

With `Nc1ncnc2c1ncn2[C@@H]1O[C@H](CO[P@](=O)(O)O[P@](=O)(O)O[P@@](=O)(O)S)[C@@H](O)[C@H]1O` [ATPγS, reference compound], in series [1], the “Selectivity Factor” value was 0.44. Also, the results for the Ki in series [2], in series [3] and in [4] were 33.2 ± 8 µM, 14 ± 3.5 µM and 13 ± 4.5 µM, respectively.

Regarding `CCc1ccc2c(ccn2[C@H]2C[C@H](O)[C@@H](COP(=O)(O)OP(=O)(O)OP(=O)(O)O)O2)c1` [d5-EtITP, 5-ethyl-indolyl-2’-deoxyriboside triphosphate], the “Selectivity Factor” value in series [1] is listed as 0.11. Also, the “Fold lower Ki in R175L mutant compared to wild type enzyme” value in [2] is listed as ~ 10 fold. For the compound `Nc1ncnc2c1ncn2[C@H]1C[C@H](O)[C@@H](COP(=O)(O)OP(=O)(O)OP(=O)(O)O)O1` [dATP, reference compound], the “Hydrolysis by gp44/62” value in series [5] is “hydrolyzes dATP just as efficiently as ATP”. For `O=[N+]([O-])c1ccc2c(ccn2[C@H]2C[C@H](O)[C@@H](COP(=O)(O)OP(=O)(O)OP(=O)(O)O)O2)c1` [d5-NITP, 5-nitro-indolyl-2’-deoxyriboside triphosphate], in [6], the “Amplitude of change in fluorescence (clamp opening)” value was 0.044 ± 0.002 units. Further, in series [7], the “Formation of the replicase complex” value is “inhibits formation of the replicase complex”. The “Effect on polymerase activity (products generated by polymerase alone)” value in [8] is “identical amounts of products are generated”.

Consider `Nc1ncnc2c1ncn2[C@@H]1O[C@H](COP(=O)(O)OP(=O)(O)OP(=O)(O)O)[C@@H](O)[C@H]1O` [ATP, reference compound], for which the “Amplitude of change in fluorescence (clamp opening)” value in [6] was determined as 0.2199 ± 0.0004 units.

In the case of `Nc1ncnc2c1ncn2C1OC(COP(=O)(O)OP(=O)(O)NP(=O)(O)O)C(O)C1O` (stereo not drawn) [AMP-PNP, 5'-adenylyl-beta, gamma-imidodiphosphate], the Ki in series [9] is 1200 µM. `O=P(O)(O)OP(=O)(O)OP(=O)(O)OC[C@H]1O[C@@H](n2ccc3cc(C4=CCCCC4)ccc32)C[C@@H]1O` [d5-CEITP, 5-cyclohexene-indolyl-2’-deoxyriboside triphosphate]: the “Selectivity Factor” value in series [1] was determined as 1.18. On to `O=[N+]([O-])c1ccc2ccn([C@H]3C[C@H](O)[C@@H](COP(=O)(O)OP(=O)(O)OP(=O)(O)O)O3)c2c1` [d6-NITP, 6-nitro-indolyl-2’-deoxyriboside triphosphate], for which, in series [1], the “Selectivity Factor” value was 1.59. For `OC[C@H]1O[C@@H](n2ccc3cc(F)ccc32)C[C@@H]1O` [d5-FI, 5-fluoro-indolyl-2’-deoxyriboside], in series [10] (100 µg/mL), the “Inhibition of plaque formation” value is recorded as “do not inhibit plaque formation”.

In the case of `O=C(N[C@H](CO)[C@H](O)c1ccc([N+](=O)[O-])cc1)C(Cl)Cl` [chloramphenicol, reference compound], the “Decrease in phage infectivity” value in series [10] (bacteriostatic agent control) is on record as “does not cause an appreciable decrease”. Turning to `O=[N+]([O-])c1ccc2c(ccn2[C@H]2C[C@H](O)[C@@H](CO)O2)c1` [d5-NI, 5-nitro-indolyl-2’-deoxyriboside], the “Effect on plaque formation in tdk-1 strain KY895 compared to wild-type JA300” value in series [11] is listed as “significantly reduced”. In series [10] (25 µg/mL versus 50 µg/mL), the “Fold less protection at 25 µg/mL than at 50 µg/mL” value is on record as ~ 2.5 fold. In [10] (E. coli preincubated with 100 µg/mL), the “Fewer plaques compared to untreated E. coli” value is ~ 40%. The “Inhibition of gp44/62” value in [1] (at concentrations greater than 200 µM) was “does not inhibit”. In addition, the “Bactericidal or bacteriostatic effect on E. coli” value in series [12] is recorded as “does not produce a significant bactericidal or bacteriostatic effect”. Turning to `C=Cc1ccc2c(ccn2[C@H]2C[C@H](O)[C@@H](CO)O2)c1` [d5-Ey, 5-ethylene-indolyl-2'-deoxyribose], the “Inhibition of plaque formation” value in series [10] (150 µg/mL) stood at 15%.

On to `O=[N+]([O-])c1cccc2c1ccn2[C@H]1C[C@H](O)[C@@H](COP(=O)(O)OP(=O)(O)OP(=O)(O)O)O1` [d4-NITP, 4-nitro-indolyl-2’-deoxyriboside triphosphate], for which, in series [1], the “Selectivity Factor” value came to 0.32. Moreover, the “Fold higher Ki than d5-NITP” value in series [1] (wild type gp44/62) was ~ 6 fold.

For `O=P(O)(O)OP(=O)(O)OP(=O)(O)OC[C@H]1O[C@@H](n2ccc3cc(-c4ccccc4)ccc32)C[C@@H]1O` [d5-PhITP, 5-phenyl-indolyl-2’-deoxyriboside triphosphate], in series [1], the “Selectivity Factor” value is recorded as 0.18. For the compound `C=Cc1ccc2c(ccn2[C@H]2C[C@H](O)[C@@H](COP(=O)(O)OP(=O)(O)OP(=O)(O)O)O2)c1` [d5-EyITP, 5-ethylene-indolyl-2’-deoxyriboside triphosphate], the “Selectivity Factor” value in [1] is less than 0.15. For the same compound, in [2], the “Fold lower Ki in R175L mutant compared to wild type enzyme” value is reported as ~ 10 fold.

`O=P(O)(O)OP(=O)(O)OP(=O)(O)OC[C@H]1O[C@@H](n2ccc3cc(C4CCCCC4)ccc32)C[C@@H]1O` [d5-CHITP, 5-cyclohexyl-indolyl-2’-deoxyriboside triphosphate]: the “Selectivity Factor” value in series [1] stood at 0.51. Same read-out and setting: then `O=P(O)(O)OP(=O)(O)OP(=O)(O)OCC1OC(n2ccc3ccccc32)CC1O` (stereo not drawn) [dITP, indolyl-2’-deoxyriboside triphosphate], with less than 0.30; and `Nc1ccc2c(ccn2[C@H]2C[C@H](O)[C@@H](COP(=O)(O)OP(=O)(O)OP(=O)(O)O)O2)c1` [d5-AITP, 5-amino-indolyl-2’-deoxyriboside triphosphate], with less than 0.23. As for `O=[N+]([O-])c1ccc2c(ccn2[C@@H]2O[C@H](COP(=O)(O)OP(=O)(O)OP(=O)(O)O)[C@@H](O)[C@H]2O)c1` [r5-NITP, 5-nitro-indolyl-2’-ribose triphosphate], in series [1] (dose-dependent inhibition of gp44/62 ATPase activity), the Hill coefficient is given as ~ 1. Moreover, the “Hydrolysis by gp44/62” value in [5] is “incapable of hydrolyzing r5-NITP”. Regarding `O=P(O)(O)OP(=O)(O)OP(=O)(O)OC[C@H]1O[C@@H](n2ccc3cc(F)ccc32)C[C@@H]1O` [d5-FITP, 5-fluoro-indolyl-2’-deoxyriboside triphosphate], the “Selectivity Factor” value in [1] was less than 0.17.
